The Ki is a measure of affinity in units of concentration, obtained from inhibition or displacement.

The text below walks through data of ChEMBL document CHEMBL1135989, “Synthesis and in vitro pharmacology of substituted quinoline-2,4-dicarboxylic acids as inhibitors of vesicular glutamate transport” (J Med Chem, 2002).

The target of assay [1] is T1, Vesicular glutamate transporter 3 (Rattus norvegicus) (UniProt Q7TSF2).
T1 sequence (whole entry): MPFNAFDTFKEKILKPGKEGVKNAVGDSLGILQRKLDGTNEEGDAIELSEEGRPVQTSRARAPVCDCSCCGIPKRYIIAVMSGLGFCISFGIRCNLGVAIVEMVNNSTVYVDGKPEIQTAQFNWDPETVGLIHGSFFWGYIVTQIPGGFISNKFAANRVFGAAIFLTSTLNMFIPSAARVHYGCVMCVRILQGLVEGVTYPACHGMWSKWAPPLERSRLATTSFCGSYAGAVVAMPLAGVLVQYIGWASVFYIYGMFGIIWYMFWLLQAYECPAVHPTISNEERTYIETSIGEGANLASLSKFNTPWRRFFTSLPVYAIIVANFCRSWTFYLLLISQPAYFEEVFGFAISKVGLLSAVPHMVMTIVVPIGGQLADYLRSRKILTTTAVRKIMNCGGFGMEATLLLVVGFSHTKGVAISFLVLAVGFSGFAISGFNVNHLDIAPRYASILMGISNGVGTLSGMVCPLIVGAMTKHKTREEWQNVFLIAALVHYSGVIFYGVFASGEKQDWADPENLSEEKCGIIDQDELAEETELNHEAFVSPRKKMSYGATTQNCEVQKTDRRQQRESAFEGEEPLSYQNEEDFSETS
Briefly: Inhibition of Vesicular glutamate transporter (VGLUT) by the ability to block the uptake of 250 uM of [3,4-3H]-L-glutamate into synaptic vesicles isolated from rat forebrain at equimolar conc. (250 uM ). It counts as functional. The method in brief: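 Same vesicle uptake set-up (0.25 mM [3H]-L-glutamate, 2.0 mM ATP, 30 °C, 1.5 min, filtration/LSC, ATP-free background subtracted), with inhibitor at 250 µM added with substrate. Expressed as % of control uptake, mean ± SEM (n).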

The target in assay [2] is T1, Vesicular glutamate transporter 3 (Rattus norvegicus). Briefly: Inhibition of Vesicular glutamate transporter (VGLUT) by the ability to block the uptake of 250 uM of [3,4-3H]-L-glutamate into synaptic vesicles isolated from rat forebrain at a 20 fold excess (5 mM) of inhibitor. It counts as functional. The method in brief: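 Inhibitor at 5 mM added with substrate. Quenched in ice-cold 150 mM KCl, filtered, counted by LSC. ATP-free uptake subtracted. Expressed as % of control uptake, mean ± SEM (n).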

The target of assay [3] is T2, Vesicular glutamate transporter 3 (Rattus norvegicus, UniProt Q7TSF2).
T2 sequence (Q7TSF2 whole entry): T1 sequence (whole entry)
Nature of the assay: Inhibitory conc. against Vesicular glutamate transporter (VGLUT), derived from Lineweaver-Burke analysis. Summed up: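 Uptake into rat forebrain synaptic vesicles (ATP 2.0 mM, 30 °C, 1.5 min, [3H]-L-glutamate, filtration and LSC) run across both inhibitor and substrate concentrations. Ki from Lineweaver-Burk double reciprocal plots (1/V vs 1/[S]) and a replot of Km(app) against inhibitor concentration.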

Assay [4] addresses T2, Vesicular glutamate transporter 3. Nature of the assay: Estimated inhibitory conc. against Vesicular glutamate transporter (VGLUT), using Cheng-Prushoff equation. The method in brief:
(§1)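 Rat forebrain synaptic vesicles (male Sprague-Dawley, stored -80 °C). Vesicles (100-150 µg protein) preincubated 5 min at 30 °C. Ran 1.5 min, then filtration and LSC. Uptake without ATP subtracted. IC50 from dose-response; Ki by Cheng-Prusoff.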

Assay [5] shares this target. Nature of the assay: Evaluated for competitive inhibition against Vesicular glutamate transporter (VGLUT), and Ki value was reported.
Assay [6] has the same target. Nature of the assay: Compound was evaluated for the inhibition of Vesicular glutamate transporter (VGLUT).
For assay [7] the target is unchanged. Nature of the assay: Compound was evaluated for competitive inhibition against Vesicular glutamate transporter (VGLUT), and Ki value was reported,.using Cheng-Prushoff equation. Summed up: as §1

Take `COc1cc(OC)c2c(C(=O)O)cc(C(=O)O)nc2c1`: the Glutamate uptake remaining (% of control) in assay [1] worked out at 100%; in assay [2], 15%.
In assay [2], `O=C(O)c1cc(C(=O)O)c2ccc(Cl)c(Cl)c2n1` returned a Glutamate uptake remaining (% of control) of 2%.
For the compound `COc1ccc2nc(C(=O)O)cc(C(=O)O)c2c1`, the Glutamate uptake remaining (% of control) worked out at 100% in assay [1] and 51% in assay [2].
For `O=C(O)c1cc(C(=O)O)c2cc3c(cc2n1)OCCO3`, in that order: 100% and 12%.
The matching figures for `O=C(O)c1cc(C(=O)O)c2cccc(F)c2n1`: 100% and 39%.
`O=C(O)c1cc(C(=O)O)c2cc(/C=C/c3ccccc3)ccc2n1` had a Glutamate uptake remaining (% of control) in assay [1] of 51%. Further, the Ki was 129 µM in assay [3] and 167 µM in assay [4].
The compound `O=C(O)c1cc(C(=O)O)c2cc(OCCCCCCO)ccc2n1` displayed a Glutamate uptake remaining (% of control) in assay [1] of 74%.
Same read-out and setting: with `CCCCCCOc1ccc2nc(C(=O)O)cc(C(=O)O)c2c1` the figure was 79%.
`O=C(O)c1cc(C(=O)O)c2c(F)cccc2n1`: the Glutamate uptake remaining (% of control) in assay [1] was determined as 100%; in assay [2], 54%.
Consider `COc1cc(-c2ccc(/N=N/c3ccc4c(S(=O)(=O)O)cc(S(=O)(=O)O)c(N)c4c3O)c(OC)c2)ccc1/N=N/c1ccc2c(S(=O)(=O)O)cc(S(=O)(=O)O)c(N)c2c1O` [CHICAGO SKY BLUE], for which the Ki in assay [5] is 0.19 µM.
`O=C(O)c1cc(C(=O)O)c2ccc(O)cc2n1`: the Glutamate uptake remaining (% of control) in assay [1] is 100%.
Consider `O=C(O)c1cc(C(=O)O)c2c(Br)cccc2n1`, for which the Glutamate uptake remaining (% of control) turned out to be 100% in assay [1] and 11% in assay [2].
`O=C(O)c1cc(=O)c2ccccc2[nH]1` [TRANSTORINE]: in assay [6], affinity was put at a Ki of 1300 µM.
`O=C(O)c1cc(C(=O)O)c2cc(Br)cc(Br)c2n1` yielded a Glutamate uptake remaining (% of control) in assay [2] of 2%.
Regarding `COc1ccc(OC)c2c(C(=O)O)cc(C(=O)O)nc12`, the Glutamate uptake remaining (% of control) in assay [1] came to 100%; in assay [2] it was 62%.
For `COc1cccc2c(C(=O)O)cc(C(=O)O)nc12`, in that order: 90% and 20%.
For `O=C(O)c1cc(C(=O)O)c2cc(OCc3ccccc3)ccc2n1`, the Glutamate uptake remaining (% of control) in assay [1] was found to be 85%; in assay [2], 3%. In assay [4], the Ki was 368 µM.
Take `O=C(O)c1cc(C(=O)O)c2ccc(OCc3ccccc3)cc2n1`: the Glutamate uptake remaining (% of control) worked out at 50% in assay [1] and 1% in assay [2].
Consider `O=C(O)c1cc(C(=O)O)c2cccc(C(=O)O)c2n1`, for which the Glutamate uptake remaining (% of control) in assay [1] is 100%.
`O=C(O)c1cc(C(=O)O)c2cccc(Br)c2n1`: the values for the Glutamate uptake remaining (% of control) in assay [1] and in assay [2] were 100% and 7%, respectively.
In assay [1], `CCOc1ccc2nc(C(=O)O)cc(C(=O)O)c2c1` had a Glutamate uptake remaining (% of control) of 97%.
In turn, `O=C(O)c1cc(C(=O)O)c2cc(-c3ccc(-c4ccccc4)cc3)ccc2n1` had a Glutamate uptake remaining (% of control) in assay [1] of 20%. Also, the values for the Ki in assay [3] and in assay [4] were 95 µM and 41 µM, respectively.
`O=C(O)c1cc(C(=O)O)c2cc(-c3ccccc3)ccc2n1` came in with a Glutamate uptake remaining (% of control) in assay [1] of 77%.
As to `O=C(O)c1cc(C(=O)O)c2cc(OC3CCCCC3)ccc2n1`, the Glutamate uptake remaining (% of control) in assay [1] turned out to be 67%.
With `O=C(O)c1cc(C(=O)O)c2cc(OCCc3ccccc3)ccc2n1`, in assay [4], the Ki is 189 µM.
The compound `Cc1cc(-c2ccc(/N=N/c3ccc4c(S(=O)(=O)O)cc(S(=O)(=O)O)c(N)c4c3O)c(C)c2)ccc1/N=N/c1ccc2c(S(=O)(=O)O)cc(S(=O)(=O)O)c(N)c2c1O` [EVANS BLUE] came in with an inhibition constant Ki in assay [5] of 0.04 µM.
On the same count and under the same terms, with `O=C(O)c1cc(O)c2ccc(Cl)cc2n1` [7-CHLOROKYNURENIC ACID] the figure was 590 µM; with `O=C(O)c1cc(O)c2cccc(O)c2n1` [XANTHURENATE], 190 µM.
Regarding `O=C(O)c1cc(C(=O)O)c2cc(Cl)ccc2n1`, the Glutamate uptake remaining (% of control) in assay [1] was 73%; in assay [2] it was 1%.
In assay [1], `O=C(O)c1cc(C(=O)O)c2cc(/C=C/c3ccc(-c4ccccc4)cc3)ccc2n1` gave a Glutamate uptake remaining (% of control) of 37%. For the same compound, in assay [4], the inhibition constant (Ki) was 64 µM.
As for `O=C(O)c1cc(C(=O)O)c2cc3c(cc2n1)OCO3`, the results for the Glutamate uptake remaining (% of control) in assay [1] and in assay [2] were 100% and 24%, respectively.
In the case of `O=C(O)c1cc(C(=O)O)c2cc(CCc3ccccc3)ccc2n1`, the Glutamate uptake remaining (% of control) in assay [1] was determined as 47%. In addition, the Ki in assay [4] is 143 µM.
Regarding `O=C(O)c1cc(C(=O)O)c2cc(/C=C/c3cccc4ccccc34)ccc2n1`, the Glutamate uptake remaining (% of control) in assay [1] was determined as 21%.
On to `COc1cc2nc(C(=O)O)cc(C(=O)O)c2cc1OC`, for which the values for the Glutamate uptake remaining (% of control) in assay [1] and in assay [2] were 100% and 58%, respectively.
As for `O=C(O)c1cc(C(=O)O)c2cccc(O)c2n1`, the Glutamate uptake remaining (% of control) in assay [1] was 73%; in assay [2] it was 2%. The Ki in assay [4] was 286 µM.
In the case of `O=C(O)c1cc(C(=O)O)c2cc(OCCO)ccc2n1`, the Glutamate uptake remaining (% of control) in assay [1] came out at 100%.
Same read-out and setting: with `O=C(O)c1cc(C(=O)O)c2cc(Oc3ccccc3)ccc2n1` the figure was 74%.
Still for that read-out and setting: the value for `O=C(O)c1cc(C(=O)O)c2c(-c3cccc4ccccc34)cccc2n1` was 64%.
Still for that read-out and setting: with `O=C(O)c1cc(C(=O)O)c2c(/C=C/c3ccccc3)cccc2n1` the figure was 27%; with `O=C(O)c1cc(C(=O)O)c2cccc(-c3ccccc3)c2n1`, 88%.
In assay [5], `C=C(C[C@H](N)C(=O)O)C(=O)O` had a Ki of 3000 µM.
Take `O=C(O)c1cc(C(=O)O)c2cc(Br)ccc2n1`: the Glutamate uptake remaining (% of control) worked out at 74% in assay [1] and 2% in assay [2].
The matching figures for `COc1ccc2c(C(=O)O)cc(C(=O)O)nc2c1`: 100% and 48%.
`O=C(O)c1cc(C(=O)O)c2c(I)cccc2n1` yielded a Glutamate uptake remaining (% of control) in assay [1] of 100%.
`COc1cc(OC)c2nc(C(=O)O)cc(C(=O)O)c2c1`: the Glutamate uptake remaining (% of control) in assay [1] was determined as 100%; in assay [2] it was 40%.
Regarding `O=C(O)c1cc(C(=O)O)c2cc(-c3cccc4ccccc34)ccc2n1`, the Glutamate uptake remaining (% of control) in assay [1] was determined as 53%.
Take `O=C(O)c1cc(C(=O)O)c2ccccc2n1`: the Glutamate uptake remaining (% of control) was found to be 100% in assay [1] and 38% in assay [2].
In turn, `O=C(O)c1cc(C(=O)O)c2ccc(CCc3ccccc3)cc2n1` registered a Glutamate uptake remaining (% of control) in assay [1] of 29%.
In turn, `O=C(O)c1cc(C(=O)O)c2ccc(-c3ccccc3)cc2n1` gave a Glutamate uptake remaining (% of control) in assay [1] of 91%.
Consider `O=C(O)c1cc(C(=O)O)c2cc(O)ccc2n1`, for which the Glutamate uptake remaining (% of control) in assay [1] came to 100%.
`O=C(O)c1cc(C(=O)O)c2cc(/N=N/c3ccccc3)ccc2n1`: the Glutamate uptake remaining (% of control) in assay [1] stood at 31%; in assay [2], 0%. Also, affinity in assay [7] was put at a Ki of 288 µM.
Turning to `O=C(O)c1cc(C(=O)O)c2c(-c3ccccc3)cccc2n1`, the Glutamate uptake remaining (% of control) in assay [1] came to 100%.
As for `N[C@]1(C(=O)O)CC[C@H](C(=O)O)C1` (relative stereo), the Ki in assay [5] came out at 700 µM.
Take `O=C(O)c1cc(C(=O)O)c2cccc(-c3cccc4ccccc34)c2n1`: the Glutamate uptake remaining (% of control) in assay [1] came to 70%.
On to `O=C(O)c1cc(C(=O)O)c2cc(I)ccc2n1`, for which the figures for the Glutamate uptake remaining (% of control) in assay [1] and in assay [2] were 87% and 10%, respectively.
